Results from ChEMBL document CHEMBL3286094, “Synthesis and biological evaluation of novel bisbenzimidazoles as Escherichia coli topoisomerase IA inhibitors and potential antibacterial agents” (J Med Chem, 2014).
pIC50: −log10 of the molar value. Converted amounts (≈) assume the structure as drawn. The source made the active and inactive calls. The calls are words filed in the database; no cut-off is given here.

Columns and labels:
[1] = tested on: Escherichia coli; assay: Bactericidal activity against ciprofloxacin-resistant Escherichia coli 72 by agar plating method; assay type: functional
[2] = tested on: Escherichia coli; assay: Bactericidal activity against chloroamphenicol/ampicillin/kanamycin/trimethoprim/ciprofloxacin/nalidixic acid-resistant Escherichia coli 85 by agar plating method; assay type: functional
[3] = tested on: Escherichia coli; assay: Bactericidal activity against gentamicin/kanamycin/tetracycline/nalidixic acid-resistant Escherichia coli 360 by agar plating method; assay type: functional
[4] = tested on: Escherichia coli; assay: Bactericidal activity against ampicillin/kanamycin/trimethoprim/tetracyclin/ciprofloxacin/nalidixic acid-resistant Escherichia coli 81 by agar plating method; assay type: functional
[5] = tested on: Escherichia coli; assay: Bactericidal activity against chloramphenicol/ampicillin/kanamycin/trimethoprim/ciprofloxacin/nalidixic acid-resistant Escherichia coli 151 by agar plating method; assay type: functional
[6] = tested on: Escherichia coli; assay: Bactericidal activity against ampicillin/chloramphenicol/ciprofloxacin/gentamicin/tetracycline-resistant Escherichia coli 401 by agar plating method; assay type: functional
[7] = Inhibition of Escherichia coli DNA topoisomerase-1A using supercoiled pHOT1 plasmid DNA as substrate assessed as inhibition of DNA relaxation after 30 mins by agarose gel electrophoresis
Outline: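 Supercoiled plasmid DNA incubated with E. coli Topo IA in the presence of compound at […]. Relaxation products were resolved by electrophoresis on 1% agarose gel.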

[8] = tested on: Escherichia coli; assay: Inhibition of Escherichia coli DNA gyrase using relaxed pHOT1 plasmid DNA as substrate assessed as inhibition of DNA supercoiling up to 100 uM after 30 mins by agarose gel electrophoresis
[9] = organism: Homo sapiens; assay: Inhibition of human DNA topoisomerase-1B using supercoiled pHOT1 plasmid DNA as substrate assessed as inhibition of DNA relaxation at 100 uM after 30 mins by agarose gel electrophoresis
[10] = tested on: Escherichia coli; assay: Antibacterial activity against chloroamphenicol/ampicillin/kanamycin/trimethoprim/ciprofloxacin/nalidixic acid-resistant Escherichia coli 85 assessed as growth inhibition after 18 to 24 hrs by broth microdilution method; assay type: functional
[11] = tested on: Escherichia coli; assay: Antibacterial activity against chloramphenicol/ampicillin/trimethoprim/ciprofloxacin/nalidixic acid-resistant Escherichia coli 59 assessed as growth inhibition after 18 to 24 hrs by broth microdilution method; assay type: functional
[12] = tested on: Escherichia coli; assay: Bactericidal activity against multidrug-resistant Escherichia coli IP9 isolated from water source by agar plating method
[13] = tested on: Escherichia coli; assay: Bactericidal activity against ampicillin/tetracycline-resistant Escherichia coli IP18 isolated from water source by agar plating method
[14] = tested on: Escherichia coli; assay: Bactericidal activity against ampicillin/chloramphenicol/tetracycline/trimethoprim/ciprofloxacin-resistant Escherichia coli KK45 isolated from water source by agar plating method
[15] = tested on: Escherichia coli; assay: Antibacterial activity against ampicillin/tetracycline-resistant Escherichia coli IP18 isolated from water source assessed as growth inhibition after 18 to 24 hrs by broth microdilution method
[16] = tested on: Escherichia coli; assay: Inhibition of Escherichia coli DNA topoisomerase-1A using supercoiled pHOT1 plasmid DNA as substrate assessed as inhibition of DNA relaxation at 5 to 100 uM after 30 mins by agarose gel electrophoresis in presence of 25 mM MgCl2
[17] = Binding affinity to d(ATATATATATATAT)2 DNA (unknown origin) by fluorescence spectroscopic analysis
Outline: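 Fluorescence titration of the compound with a poly(AT) DNA sequence, with the binding constant derived from the titration.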

[18] = tested on: Escherichia coli; assay: Binding affinity to Escherichia coli DNA topoisomerase-1A by isothermal titration calorimetric analysis in presence of MgCl2/KCl
Outline: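 Isothermal titration calorimetry with sequential injections of EcTopo 1A into the compound solution. Raw heats were corrected using injections of identical amounts of EcTopo 1A into buffer alone. Binding affinity constant and binding free energy were derived from the thermogram.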

[19] = tested on: Escherichia coli; assay: Antibacterial activity against Escherichia coli ATCC 25922 in iv dosed Balb/c systemic infection model assessed as increase in survival administered single bolus dose measured every day for 7 days; assay type: functional
Outline: (§1)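 Mice were infected intraperitoneally with E. coli ATCC 25922 suspended in saline. Treatment was a single bolus intravenous tail-vein injection at 3, 5 or 7 mg/kg body weight, dissolved in sterile water. A vehicle-only group served as control. Survival was monitored after infection.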

[20] = tested on: Escherichia coli; assay: Antibacterial activity against Escherichia coli ATCC 25922 in Balb/c systemic infection model assessed as increase in survival at 7 mg/kg, iv administered single bolus dose measured every day for 7 days relative to vehicle-treated control; assay type: functional; conditions: ATCC 25922, in Mus musculus, 168 h; outline: as §1
[21] = tested on: Escherichia coli; assay: Antibacterial activity against Escherichia coli ATCC 25922 in iv dosed Balb/c neutropenic thigh infection model assessed as concentration required to cause 1 log10CFU reduction per gram of thigh administered as single bolus dose at 2 hrs post inoculation measured after 24 hrs; assay type: functional
Outline: (§2)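 Neutropenic thigh infection with E. coli ATCC 25922. Compound was dosed at 3 and 5 mg/kg body weight/day. Read-out was thigh bacterial burden, expressed as log reduction and compared with the static level.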

[22] = tested on: Escherichia coli; assay: Antibacterial activity against Escherichia coli ATCC 25922 in iv dosed Balb/c neutropenic thigh infection model assessed as concentration required to cause 3 log10CFU reduction per gram of thigh administered as single bolus dose at 2 hrs post inoculation measured after 24 hrs; assay type: functional; outline: as §2
[23] = tested on: Escherichia coli; assay: Antibacterial activity against Escherichia coli ATCC 25922 in iv dosed Balb/c neutropenic thigh infection model assessed as reduction of bacterial burden in thigh administered as single bolus dose at 2 hrs post inoculation measured after 24 hrs; assay type: functional; outline: as §2

Compound	MBC [1] [µg/mL]	MBC [2] [µg/mL]	MBC [3] [µg/mL]	MBC [4] [µg/mL]	MBC [5] [µg/mL]	MBC [6] [µg/mL]	pIC50 [7]	inhibition [8]	inhibition [9]	MIC50 [10] [µg/mL]	MIC90 [10] [µg/mL]	MIC50 [11] [µg/mL]	MIC90 [11] [µg/mL]	MBC [12] [µg/mL]	MBC [13] [µg/mL]	MBC [14] [µg/mL]	MIC50 [15] [µg/mL]	MIC90 [15] [µg/mL]	further results
CCCN1CCN(c2ccc3nc(-c4ccc5nc(-c6ccc(OC)c(OC)c6)[nH]c5c4)[nH]c3c2)CC1	4 (≈ 8.05 µM)	16 (≈ 32.2 µM)	16 (≈ 32.2 µM)	16 (≈ 32.2 µM)	16 (≈ 32.2 µM)	8 (≈ 16.1 µM)	5.52	inactive	Active	8 (≈ 16.1 µM)	15.2 (≈ 30.6 µM)	4 (≈ 8.05 µM)	7.5 (≈ 15.1 µM)	16 (≈ 32.2 µM)	8 (≈ 16.1 µM)	8 (≈ 16.1 µM)	4 (≈ 8.05 µM)	7.6 (≈ 15.3 µM)	–
COc1ccc(-c2nc3ccc(-c4nc5ccc(N6CCN(c7ncccn7)CC6)cc5[nH]4)cc3[nH]2)cc1OC	32 (≈ 60.1 µM)	64 (≈ 120 µM)	–	32 (≈ 60.1 µM)	32 (≈ 60.1 µM)	32 (≈ 60.1 µM)	5.21	inactive	Active	32 (≈ 60.1 µM)	55.8 (≈ 105 µM)	16 (≈ 30 µM)	30.2 (≈ 56.7 µM)	–	32 (≈ 60.1 µM)	32 (≈ 60.1 µM)	16 (≈ 30 µM)	30.8 (≈ 57.8 µM)	–
CCCN1CCN(c2ccc3nc(-c4ccc5nc(-c6ccc(OCC)cc6)[nH]c5c4)[nH]c3c2)CC1	4 (≈ 8.32 µM)	2 (≈ 4.16 µM)	2 (≈ 4.16 µM)	2 (≈ 4.16 µM)	2 (≈ 4.16 µM)	2 (≈ 4.16 µM)	5.70	inactive	inactive	1 (≈ 2.08 µM)	1.7 (≈ 3.54 µM)	2 (≈ 4.16 µM)	3.4 (≈ 7.07 µM)	4 (≈ 8.32 µM)	4 (≈ 8.32 µM)	2 (≈ 4.16 µM)	1 (≈ 2.08 µM)	3.4 (≈ 7.07 µM)	inhibition [16]: Active; K [17]: 7 ×10⁷ /M; Ka [18]: 6.8 ×10⁶ /M; Activity [19]: Dose-dependent effect; ED50 ([19]; ATCC 25922, in Mus musculus, 168 h): 5 mg/kg; survival at 7 mg/kg [20]: 75%; Activity [21]: 3 mg/kg/day; Activity [22]: 5 mg/kg/day; Activity [23]: Dose-dependent effect; MIC50 ([23]; ATCC 25922, Thigh): 0.2 µg/mL (≈ 0.416 µM)
COc1ccc(-c2nc3ccc(-c4nc5ccc(N6CCN(c7ccncc7)CC6)cc5[nH]4)cc3[nH]2)cc1OC	2 (≈ 3.76 µM)	4 (≈ 7.52 µM)	2 (≈ 3.76 µM)	4 (≈ 7.52 µM)	2 (≈ 3.76 µM)	2 (≈ 3.76 µM)	5.21	inactive	inactive	2 (≈ 3.76 µM)	3.6 (≈ 6.77 µM)	1 (≈ 1.88 µM)	3.6 (≈ 6.77 µM)	4 (≈ 7.52 µM)	4 (≈ 7.52 µM)	4 (≈ 7.52 µM)	2 (≈ 3.76 µM)	3.7 (≈ 6.96 µM)	–
CCOc1ccc(-c2nc3ccc(-c4nc5ccc(N6CCN(CCN(C)C)CC6)cc5[nH]4)cc3[nH]2)cc1	64 (≈ 126 µM)	32 (≈ 62.8 µM)	128 (≈ 251 µM)	64 (≈ 126 µM)	64 (≈ 126 µM)	32 (≈ 62.8 µM)	5.03	inactive	inactive	16 (≈ 31.4 µM)	28.6 (≈ 56.1 µM)	16 (≈ 31.4 µM)	28.8 (≈ 56.5 µM)	128 (≈ 251 µM)	32 (≈ 62.8 µM)	32 (≈ 62.8 µM)	16 (≈ 31.4 µM)	30.6 (≈ 60 µM)	–
CCOc1ccc(-c2nc3ccc(-c4nc5ccc(N6CCN(CC)CC6)cc5[nH]4)cc3[nH]2)cc1	8 (≈ 17.1 µM)	8 (≈ 17.1 µM)	64 (≈ 137 µM)	8 (≈ 17.1 µM)	8 (≈ 17.1 µM)	4 (≈ 8.57 µM)	5.24	inactive	Active	4 (≈ 8.57 µM)	6.9 (≈ 14.8 µM)	4 (≈ 8.57 µM)	7.4 (≈ 15.9 µM)	8 (≈ 17.1 µM)	8 (≈ 17.1 µM)	8 (≈ 17.1 µM)	4 (≈ 8.57 µM)	7.6 (≈ 16.3 µM)	–
